Data on 23 molecules can be found in ChEMBL document CHEMBL1137535, “Structure-activity relationship of antileishmanials neolignan analogues” (2007).

Some results are limits rather than exact numbers.

Assay [1] can be described thus: (§1) Toxicity against BALB/c mouse macrophages assessed as cell viability. The assay is classed as functional, Macrophage. On the set-up: concentration or dose not given beside the values.
In the next assay the test system is Leishmania donovani. Kind of assay: Antileishmanial activity against Leishmania donovani LD-1/MHOM/SD/00-1S in mouse peritoneal macrophages at 80 ug/mL after 48 hrs relative to control. The assay is classed as functional. In a few lines:
(§2)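 BALB/c peritoneal macrophages, 2 · 10⁵ cells per chamber in DMEM, held 2 h at 37 °C in 4% CO₂/air. They were then infected for 4 h with 8 · 10⁵ stationary-phase promastigotes in DMEM with 5% heat-inactivated FCS and antibiotics. After washing off free parasites, compound was added in quadruplicate for 48 h. Monolayers were methanol-fixed and Giemsa-stained, and amastigotes counted per 200 cells. Result is % growth inhibition versus untreated controls.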

For another assay, the system named is Leishmania amazonensis. Kind of assay: Antileishmanial activity against Leishmania amazonensis MHOM/BR/75-josefa in mouse peritoneal macrophages at 80 ug/mL after 48 hrs relative to control. The assay is classed as functional. In a few lines: as §2
Assay [2] is described as follows: Toxicity against BALB/c mouse macrophages assessed as disrupted cells. The assay is classed as functional, Macrophage.
For the next assay, the system named is Macrophage. Described as §1. Details: concentration or dose not given beside the values. The assay is classed as functional.

As a reminder, the inhibition is the relative decrease from the control value, in per cent. Turning to `O=C(CSc1ccc(Cl)cc1)c1ccccc1`, the Activity in assay [1] is given as over 80%. The figures for the inhibition at 80 µg/mL in the assay with Leishmania donovani and with Leishmania amazonensis were 37.2% and 38.8%, respectively.

On to `O=C(COc1ccccc1)c1ccccc1`, for which the Activity in assay [1] is over 80%. For the same molecule, the inhibition at 80 µg/mL worked out at 40% with Leishmania donovani and 44% in the assay with Leishmania amazonensis.

For `CC(C(=O)c1ccccc1)S(=O)(=O)c1ccc(Cl)cc1` (configuration not stated), the Activity in assay [1] was over 80%. Also, the inhibition at 80 µg/mL with Leishmania donovani and in the assay on Leishmania amazonensis was 0% each time.

Take `O=C(CSc1ccc(Cl)cc1)c1ccc(Cl)cc1`: the Activity in assay [1] is over 80%. The inhibition at 80 µg/mL in the assay on Leishmania donovani was found to be 0%; in the assay on Leishmania amazonensis, 50.5%.

Turning to `COc1ccc(C(=O)C(C)Sc2ccc(C)cc2)cc1OC` (configuration not stated), the inhibition at 80 µg/mL in the assay with Leishmania donovani and in the assay with Leishmania amazonensis was 100% throughout.

Consider `COc1ccc(C(=O)COc2ccc(Cl)cc2)cc1OC`, for which, in assay [1], the Activity is given as over 80%. For the same molecule, the inhibition at 80 µg/mL in the assay on Leishmania donovani was determined as 0%; in the assay on Leishmania amazonensis, 17.7%.

On to `CC(C(=O)c1ccccc1)[S+]([O-])c1ccc(Cl)cc1` (configuration not stated), for which the Activity in assay [1] is given as over 80%. In addition, the results for the inhibition at 80 µg/mL in the assay with Leishmania donovani and in the assay on Leishmania amazonensis were 0% and 20.7%, respectively.

Turning to `C[C@H](Sc1ccc(Cl)cc1)[C@H](O)c1ccccc1` (relative stereo), the Activity in assay [1] is given as over 80%. Further, the inhibition at 80 µg/mL with Leishmania donovani was 45.2%; with Leishmania amazonensis, 50.6%.

With `C/C=C/c1ccc(OC(C)C(=O)c2ccc(OC)c(OC)c2)c(OC)c1` (configuration not stated), in assay [1], the Activity is over 80%. The inhibition at 80 µg/mL with Leishmania donovani is 50%; in the assay on Leishmania amazonensis, 34.2%.

On to `CC(Sc1ccccc1)C(=O)c1ccccc1` (configuration not stated), for which the Activity in assay [1] was over 80%. In addition, the inhibition at 80 µg/mL was 70.2% with Leishmania donovani and 78.1% in the assay on Leishmania amazonensis.

Regarding `COc1ccc([C@@H](O)[C@H](C)Sc2ccc(Cl)cc2)cc1OC` (relative stereo), the Activity in assay [1] is given as over 80%. The inhibition at 80 µg/mL in the assay on Leishmania donovani was 0%; with Leishmania amazonensis, 36.1%.

Consider `Cc1ccc(SC(C)C(=O)c2ccccc2)cc1` (configuration not stated), for which the Activity in assay [2] is given as over 80%.

On to `CC(Sc1ccc(Cl)cc1)C(=O)c1ccccc1` (configuration not stated), for which, in assay [1], the Activity is given as over 80%. Moreover, the results for the inhibition at 80 µg/mL in the assay with Leishmania donovani and in the assay on Leishmania amazonensis were 94.1% and 100%, respectively.

Regarding `CC(=O)O[C@H](c1ccccc1)[C@H](C)Sc1ccc(Cl)cc1` (relative stereo), the Activity in assay [1] is reported as over 80%. Also, the inhibition at 80 µg/mL in the assay on Leishmania donovani and in the assay with Leishmania amazonensis was 0% in each case.

As for `COc1ccc(C(=O)C(C)Oc2c(OC)cccc2OC)cc1OC` (configuration not stated), in assay [1], the Activity is on record as over 80%. In addition, the values for the inhibition at 80 µg/mL in the assay on Leishmania donovani and in the assay on Leishmania amazonensis were 49.9% and 37.9%, respectively.

Take `COc1ccc(C(=O)C(C)Sc2ccccc2)cc1OC` (configuration not stated): the Activity in assay [2] is over 80%.

For the molecule `COc1ccc(C(=O)C(C)Sc2ccc(Cl)cc2)cc1OC` (configuration not stated), the Activity in assay [1] is recorded as over 80%. In addition, the results for the inhibition at 80 µg/mL in the assay on Leishmania donovani and in the assay on Leishmania amazonensis were 22% and 63.3%, respectively.

Regarding `CC(Sc1ccc(N)cc1)C(=O)c1ccccc1` (configuration not stated), the Activity in assay [1] is on record as over 80%. The results for the inhibition at 80 µg/mL in the assay on Leishmania donovani and in the assay on Leishmania amazonensis were 28.8% and 0%, respectively.

With `CSc1ccccc1OCC(=O)c1ccc(Cl)cc1`, the Activity in assay [1] is reported as over 80%. Further, the inhibition at 80 µg/mL in the assay with Leishmania donovani was found to be 5.8%; with Leishmania amazonensis, 8.8%.

In the case of `COc1ccc(C(=O)C(C)Sc2ccc(N)cc2)cc1OC` (configuration not stated), in assay [2], the Activity is over 80%.

For the molecule `COc1ccc([C@@H](O)[C@H](C)Sc2ccc(C)cc2)cc1OC` (relative stereo), in assay [1], the Activity is over 80%. The inhibition at 80 µg/mL with Leishmania donovani was 0%; in the assay on Leishmania amazonensis it was 40.6%.

As for `COc1ccc(C(=O)C(C)S(=O)(=O)c2ccc(C)cc2)cc1OC` (configuration not stated), the Activity in assay [1] is listed as over 80%. Moreover, the inhibition at 80 µg/mL came out at 0% in the assay with Leishmania donovani and 7% in the assay on Leishmania amazonensis.

For MEGLUMINE ANTIMONATE, the Activity in the assay with Macrophage is over 80%. Further, the inhibition was 26% with Leishmania donovani and 28.2% with Leishmania amazonensis.
